FN deposit inh: fibronectin deposition inhibition; AH1F fibroblasts, Alexa488-fibronectin deposition fluorescence, overnight; 0.086% of 350,000 active; inhibition, % at 12.6 µM;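 active = mean inhibition across replicates of 30% or more, regardless of how many single replicates reach that level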;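 also: positive control wells lacked labelled fibronectin entirely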
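Material – AH1F fibroblast monolayer, labelled fibronectin deposition · Reagent – labelled fibronectin 24 nM · Timing – 1 h adhesion, overnight exposure · Measured by – fluorescence at 485 nm excitation, 525 nm emission · Read-out – inhibition of fibronectin deposition signal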
RAD54 inh: inhibitors of human RAD54 branch migration; Q92698; 0.14% of 360,000 active; inhibition, % at 10.4 µM; RAD54 Holliday junction branch migration, FAM/BHQ fluorescence;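 active = mean normalized replicate activity at least 40 and at least half of replicates scoring 40 or more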;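 also: 0% = median of neutral control wells and 100% = median of positive control wells; inhibitors cause a drop in the FAM fluorescence signal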
PAX8 inh HTS: lowers PAX8-driven luciferase in RMG-I cells | RMG-I TPO-luciferase reporter, SteadyGlo, 24 h | inhibition, % at 12.6 µM | 1.2% of 360,000 active | AID 652154;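 active = mean replicate inhibition at least 60% with every replicate also reaching 60%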;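 also: luciferase light reporting Pax8 driven TPO promoter activity; plate controls were median of neutral control wells for no effect and mitoxantrone controls for full effect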
RAD52 anneal inh: inhibitors of human RAD52 DNA annealing. 0.46% of 360,000 active. recombinant RAD52 DNA annealing, FRET fluorescence. P43351. AID 651710. inhibition, % at 18.7 µM;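 active = every replicate showing at least 50% inhibition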
Target sequence (P43351 whole entry, looked up): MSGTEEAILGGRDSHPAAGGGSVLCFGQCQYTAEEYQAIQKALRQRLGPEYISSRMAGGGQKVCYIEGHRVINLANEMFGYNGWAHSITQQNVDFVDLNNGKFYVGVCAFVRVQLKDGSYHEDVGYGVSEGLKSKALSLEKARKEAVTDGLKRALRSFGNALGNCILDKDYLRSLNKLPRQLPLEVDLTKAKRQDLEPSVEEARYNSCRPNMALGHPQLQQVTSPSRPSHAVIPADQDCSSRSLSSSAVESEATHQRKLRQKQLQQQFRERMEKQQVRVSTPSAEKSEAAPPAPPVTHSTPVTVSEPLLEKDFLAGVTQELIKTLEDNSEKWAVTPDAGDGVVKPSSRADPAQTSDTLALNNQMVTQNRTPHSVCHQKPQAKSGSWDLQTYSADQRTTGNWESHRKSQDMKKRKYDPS
* = called active by the depositor. An excerpt weighted towards active compounds, which were near 1.3% of everything screened.

`CCN1/C(=C\c2ccc3cc(C)ccc3[n+]2CC)Sc2cc(C)c(C)cc21` gave FN deposit inh 0, RAD54 inh inactive, PAX8 inh HTS 91* and RAD52 anneal inh inactive.
For C[C@H]1CN([C@@H](C)CO)S(=O)(=O)c2ccc(C#Cc3cccc(F)c3)cc2O[C@H]1CN(C)CC1CC1 the results were FN deposit inh -2, RAD54 inh -8, PAX8 inh HTS 65* and RAD52 anneal inh -7.
`O=C(Nc1cccc(C(F)(F)F)c1)C1Cc2c(-c3ccc(Cl)cc3)ccnc2O1` (centres undefined) gave FN deposit inh 1, RAD54 inh 6, PAX8 inh HTS 5 and RAD52 anneal inh -9.
Cc1cc(C(=O)COC(=O)c2ccccc2O)c(C)n1CC1CCCO1 (centres undefined) was read as FN deposit inh -13, RAD54 inh 3, PAX8 inh HTS 81* and RAD52 anneal inh -15.
For O=S(=O)(Nc1ccccc1Cl)c1ccc(NS(=O)(=O)c2cccs2)cc1 the results were FN deposit inh 5, RAD54 inh -8, PAX8 inh HTS 8 and RAD52 anneal inh -9.
For C[C@H](CO)N1C[C@H](C)[C@@H](CN(C)Cc2ccc(Cl)c(Cl)c2)OCCCC[C@H](C)Oc2ccc(NS(=O)(=O)c3ccccc3)cc2C1=O the results were RAD54 inh 3, PAX8 inh HTS 84* and RAD52 anneal inh 0.
For COc1ccc([N+](=O)[O-])c(S(=O)(=O)c2ccc(Cl)cc2)n1 the results were FN deposit inh 17, RAD54 inh 7, PAX8 inh HTS 82* and RAD52 anneal inh -11.
CCNc1nc2c(c(=O)[nH]c(=O)n2C)n1CC(C)C was read as FN deposit inh 5, RAD54 inh -11, PAX8 inh HTS -13 and RAD52 anneal inh -7.
Screening Cc1onc(-c2c(F)cccc2Cl)c1C(=O)OCC(=O)c1c(N)n(C)c(=O)n(C)c1=O returned FN deposit inh 12, RAD54 inh -1, PAX8 inh HTS -11 and RAD52 anneal inh -16.
For Cc1ccc(NC(=S)NNC(=O)c2nnn(-c3ccccc3)c2C)cc1 the results were FN deposit inh 14, PAX8 inh HTS 41 and RAD52 anneal inh -8.
Screening CCn1c2ccccc2c2nc3cc(OC)c(OC)cc3nc21 returned FN deposit inh 35*, RAD54 inh 26 and PAX8 inh HTS -22.
C[C@@H]1CCCCO[C@@H](CN(C)Cc2ccc3c(c2)OCO3)[C@@H](C)CN([C@@H](C)CO)C(=O)c2cc(NC(=O)Nc3ccc4c(c3)OCO4)ccc2O1 was read as FN deposit inh 8, RAD54 inh 7, PAX8 inh HTS -9 and RAD52 anneal inh 55*.
For C[C@H](CO)N1C[C@H](C)[C@@H](CN(C)S(=O)(=O)c2cccs2)OCCCC[C@H](C)Oc2ccc(NC(=O)Nc3ccc(C(F)(F)F)cc3)cc2C1=O the results were RAD54 inh -1, PAX8 inh HTS inconclusive and RAD52 anneal inh -78.
O=C(NNC(=O)C1CCN(S(=O)(=O)c2cccc(C(F)(F)F)c2)CC1)C1CC1 was read as FN deposit inh 11, PAX8 inh HTS 4 and RAD52 anneal inh -14.
Screening C[C@H](CO)N1C[C@H](C)[C@@H](CN(C)C(=O)Nc2cccc3ccccc23)Oc2ccc(NC(=O)Nc3ccc4c(c3)OCO4)cc2CC1=O returned FN deposit inh -5, RAD54 inh -1, PAX8 inh HTS 74* and RAD52 anneal inh 4.
COc1cccc(S(=O)(=O)N2CCCCN3[C@@H](CO)[C@H](c4ccc(C#CC(C)C)cc4)[C@@H]3C2)c1 was read as RAD54 inh 0, PAX8 inh HTS 65* and RAD52 anneal inh -16.
COc1ccc2c(c1)CO[C@]21O[C@H](CCO)C[C@H](O)[C@H]1O was read as FN deposit inh 0, RAD54 inh -1, PAX8 inh HTS -30 and RAD52 anneal inh 1.
`COc1ccc(NC(=O)c2ccc(CNc3c(NC4CCCCC4)c(=O)c3=O)cc2)c(OC)c1` gave FN deposit inh 4, RAD54 inh 14, PAX8 inh HTS 1 and RAD52 anneal inh -11.
Screening COc1ccc(OC)c(CNc2ncc(-c3ccc(F)cc3)n2C)c1 returned FN deposit inh 3, RAD54 inh 6, PAX8 inh HTS 4 and RAD52 anneal inh -8.
`CC1=CC(C)(C)N2C(=O)C3(NCCc4c3[nH]c3ccccc43)c3cc(C)cc1c32` (centres undefined) gave FN deposit inh -14, RAD54 inh -15, PAX8 inh HTS 88* and RAD52 anneal inh 1.
For C[C@@H]1CN([C@H](C)CO)C(=O)Cc2cc(NS(=O)(=O)c3ccccc3)ccc2O[C@@H]1CN(C)S(=O)(=O)c1ccc(Cl)cc1 the results were RAD54 inh -1 and PAX8 inh HTS 104*.
Screening O=[N+]([O-])c1cccc(-c2nnc(-c3ccc4c(c3)OCO4)o2)c1 returned FN deposit inh -11, PAX8 inh HTS 144* and RAD52 anneal inh -6.
C[C@@H]1CCCCO[C@@H](CN(C)Cc2ccc(C(F)(F)F)cc2)[C@@H](C)CN([C@H](C)CO)C(=O)c2cc(NC(=O)Cc3ccccc3)ccc2O1 was read as RAD54 inh -6 and PAX8 inh HTS 7.

High-throughput results from PubChem BioAssay.
